Compound activity as filed in PubChem BioAssay.
Many of the other results were omitted from the sample, so hits are more common in it than they were.
PTEN del growth: PTEN-deleted cell growth suppression; AID 827; viability, % at 10 µM; HCT116 PTEN-null viability, CellTiter-Glo, 60 h; active compounds read low; actives 1.2% (n = 140,000);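 active = viability at or below a set limit, 4 SD under the median of all tested compounds, cut at about 3.7% in these data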;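 note: PTEN knockout HCT116 line with beta catenin targeted HCT116 as companion control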
Fibroblast inh: blocks proliferation of human lung fibroblasts; LL 47 human lung fibroblast viability, ATP luminescence; active compounds read low; viability, % at 10 µM; actives 1.1% (n = 85,000);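 active = viability at or below 50% in the single dose screen; inactive = viability above 50%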;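 note: compound exposure lasted 72 h before the ATP readout; 100% = median luminescence of untreated cell-only wells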
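Material: Human LL 47 lung fibroblast cells | Input: 1,150 cells/well | Buffer or medium: IMEM plus 15% FBS | Compound dosing: 0.1% DMSO in all compound wells | Times: Overnight cell rest, 72 h compound treatment at 37 °C | Signal: CellTiter-Glo luminescence measuring cellular ATP | Measure: % viability versus median cells-only luminescence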
HCT116 bCat-KO: beta-catenin-lacking colon tumor cell growth suppression | HCT116 beta-catenin knockout viability, CellTiter-Glo, 60 h; active compounds read low | viability, % at 10 µM | actives 1.5% (n = 140,000);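 active = viability at or under a set limit, the compound median less 4 SD, cut at about 6% in these data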;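 note: 0% = Hyamine 1622 control at 20 µM and 100% = untreated cell control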
H69AR inhibit: growth inhibitors of human H69AR lung tumor cells; H69AR lung tumor viability, ATP luminescence, 72 h; active compounds read low; viability, % at 10 µM; actives 6% (n = 85,000); AID 598;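 active = viability at or below 40%; inactive = viability above 40%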;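 note: multidrug resistant small cell line overexpressing MRP-1 efflux transporter; 100% = mean luminescence of untreated control wells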
HUVEC prolif 384: blocks proliferation of human endothelial cells | AID 648 | actives 1.1% (n = 86,000) | HUVEC proliferation, CellTiter-Glo luminescence, 72 h; active compounds read low | viability, % at 10 µM (by protocol);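 active = viability at or below 30%; inactive = viability above 30%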;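 note: 100% = median luminescence of DMSO-only cell control wells on each plate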
Starred values were filed as active, the others as inactive; nt = no result shown.

SMILES	PTEN del growth	Fibroblast inh	HCT116 bCat-KO	H69AR inhibit	HUVEC prolif 384
COc1ccc(-c2nc3c(=O)n(C)c(=O)[nH]c3n2CCc2ccccc2)cc1	96	91	121	99	90
Cc1ccc(-c2nnc(SCC(=O)Nc3ccccc3F)o2)cc1	42	49*	38	64	70
O=C(Nc1ccc2oc(-c3ccccc3Cl)nc2c1)c1ncn[nH]1	99	90	88	96	92
CC(C)(C)c1ccc(C(=O)c2c[nH]c(C(=O)NCc3ccco3)c2)cc1	70	nt	63	nt	nt
Cc1cc(C)n(-c2nc(-n3nc(C)cc3C)c3c4c(sc3n2)COC(C)(C)C4)n1	91	87	94	26*	106
CCOc1ccccc1NC(=O)c1cc(C(=O)c2cc(OC)ccc2O)coc1=N	84	nt	72	nt	nt
Cc1ccc(-n2ncc3c(NCc4ccc5c(c4)OCO5)ncnc32)c(C)c1	60	68	61	28*	89
CCN1CNC(=S)N(Cc2ccccc2)C1	88	nt	83	nt	nt
COc1ccc(-c2csc(NC(=O)c3ccc(S(=O)(=O)N4CCc5ccccc5C4)cc3)n2)cc1	57	nt	63	nt	nt
CCOc1c(Br)cc(CNCc2cccs2)cc1OC	91	nt	92	nt	nt
CN(C)CCCNC(=O)/C(=C\c1ccc(-c2ccc(Br)cc2)o1)NC(=O)c1ccccc1	1.8*	nt	1.8*	nt	nt
COc1cc([C@H]2c3[nH]c4ccccc4c3C[C@H]3C(=O)N4[C@@H](c5cc(OC)c(OC)c(OC)c5)c5[nH]c6ccccc6c5C[C@H]4C(=O)N23)cc(OC)c1OC	1.8*	nt	3.0*	nt	nt
CC(C)(C)CC(C)(C)NCC(O)COc1c(F)cc(Br)cc1F (stereo not drawn)	26	76	13	9.7*	99
O=c1c2ccccc2nc(COc2ccccc2)n1/N=C/c1cn[nH]c1-c1ccccc1	19	nt	64	nt	nt
CCOC(=O)CS(=O)(=O)c1ccccc1	114	94	106	103	101
O=C(CCCCCn1c(=S)[nH]c2cc3c(cc2c1=O)OCO3)N1CCN(C2CCCCC2)CC1	2.7*	4.8*	8	2.2*	49
Nc1nc2ccc(O)cc2s1	111	nt	91	18*	97
Cc1ccc2c(c1)cc(CN(Cc1ccccc1)C(=O)N(C)C)c1nnnn12	nt	101	nt	91	95
OC1(c2cccc(C(F)(F)F)c2)CCN(c2ncnc3c2[nH]c2ccc(F)cc23)CC1	2.6*	61	6	2.4*	6.4*
C=CCn1c(SCC(=O)c2[nH]c(C)c(C(=O)OC)c2C)nc2scc(-c3ccc(OC)c(OC)c3)c2c1=O	2.5*	nt	4.1*	nt	nt
Cc1cc(CC(C)C)n(-c2nc3ccccc3c(=O)n2OCc2ccccc2)n1	73	87	64	70	91
Cc1cccc(S(=O)(=O)c2c(N)n(/N=C/c3ccco3)c3nc4ccccc4nc23)c1	70	92	82	82	80
CC(=O)c1ccc(OCC(O)COc2ccc(C(C)=O)cc2)cc1	95	nt	97	nt	nt
Cc1[nH]nc2c1C(c1cc(Br)cs1)C(C#N)=C(N)O2 (stereo not drawn)	2.1*	nt	2.0*	nt	nt
COc1ccc(-c2nc(-c3ccccc3)c(-c3cc([N+](=O)[O-])ccc3C)[nH]2)cc1O	72	97	68	55	61
SMILES	PTEN del growth	Fibroblast inh	HCT116 bCat-KO	H69AR inhibit	HUVEC prolif 384
COc1ccc(-c2nc3c(c4nnc(SC(C)C(=O)Nc5ccccc5)n24)COC(C)(C)C3)cc1 (stereo not drawn)	38	nt	5.2*	nt	nt
CCNc1ccc(Br)cc(C(=O)/C=C/c2ccc(Cl)cc2Cl)c1=O	2.2*	92	2.5*	0.4*	21*
COc1ccc(Cl)cc1-c1nc(N)nc(NC2CCCCC2)n1	67	nt	73	nt	nt
C=CCn1c(=O)[nH]c2cc(C(=O)N3CCN(c4cc(C)ccc4C)CC3)ccc2c1=O	65	89	63	25*	58
COn1c(C)c(C(C)=O)c2c3no[n+]([O-])c3ccc21	103	nt	98	nt	nt
COC(=O)c1ccc(/C=C/C(=O)c2ccc(OC)c(OC)c2)cc1	1.6*	nt	3.3*	nt	nt
Cc1ccccc1-n1c(SCC(=O)c2cc(C)n(C)c2C)nnc1-c1cccnc1	109	99	99	39*	110
CCCc1nc(-c2cc3ccc(C)cc3[nH]c2=O)no1	89	99	83	101	94
O=C(NC1CCS(=O)(=O)C1)c1c(NC(=O)C2COc3ccccc3O2)sc2c1CCCC2 (stereo not drawn)	16	102	13	23*	85
CNC(=O)COC(=O)c1cc(NC(=O)c2ccco2)c(OC)c(OC)c1	99	nt	86	nt	nt
O=C(COC(=O)c1ccccc1C(=O)N1CCN(c2ccc(F)cc2)CC1)NCc1ccccc1	77	100	83	92	87
Cc1[nH]n(-c2ccccc2)c(=O)c1/C=N/NC(=O)c1cccc([N+](=O)[O-])c1	2.6*	nt	2.4*	nt	nt
Cc1ccccc1C(=O)Nc1nnc(-c2ccc(F)cc2)o1	13	85	12	36*	65
O=C(COc1ccc(Cl)cc1Cl)NN=C1CCCCC1	99	nt	82	nt	nt
Cc1ccc2[nH]c3c(c2c1)CN(C(=O)CN1c2ccc(F)cc2CCC1C)CC3 (stereo not drawn)	15	95	12	11*	63
CCOC(=O)C1=C(CSc2nc3ccccc3s2)NC(=O)NC1c1cc(C)ccc1C (stereo not drawn)	64	nt	62	nt	nt
O=C(O)c1ccc(COc2ccc3c4c(c(=O)oc3c2)CCC4)o1	94	103	101	92	112
COc1ccc2occ(C(C)=O)c2c1	100	96	95	85	90
CCc1nnc(NC(=O)CSc2nnc(CNc3ccc(OC)cc3)n2C)s1	103	nt	90	nt	nt
Cc1cccn2c(=O)c3cc(C(=O)NC(C)c4ccccc4)c(=N)n(CCCn4ccnc4)c3nc12 (stereo not drawn)	nt	68	nt	12*	65
COc1ccccc1CC(=O)Nc1ccc(-c2noc(COc3cccc(C)c3C)n2)cc1	82	105	75	38*	80
Cc1onc(-c2ccccc2Cl)c1C(=O)N1C=CC(C(F)(F)Cl)=NCC1	89	nt	104	nt	nt
COc1ccc(Nc2nc(-c3sc(NC(C)=O)nc3C)cs2)cc1	95	73	95	13*	36
CCc1c(C)nc2ncnn2c1NCCc1ccc(OC)cc1	15	68	15	13*	80
COc1ccc(-n2nc(C(=O)Nc3ccc4c(c3)OCO4)c3ccccc3c2=O)c(OC)c1	20	94	11	7.0*	72
SMILES	PTEN del growth	Fibroblast inh	HCT116 bCat-KO	H69AR inhibit	HUVEC prolif 384
CN(CCCNC(=O)c1ccc(/C=N/O)nc1)CCCN(C)Cc1ccccc1	46	98	44	83	67
CC(=O)N1N=C(c2ccco2)CC1c1cccs1 (stereo not drawn)	106	nt	91	nt	nt
Cc1ccc(S(=O)(=O)NCC(=O)NC2CCCC2)cc1	95	100	98	94	85
CCOC(=O)c1c(CC(C)C)csc1NC(=O)CCl	65	nt	69	nt	nt
COc1ccc(CNC(=O)C(C#N)c2nc3ccccc3nc2N2CCN(C)CC2)cc1 (stereo not drawn)	45	93	36	34*	4.2*
CCOC(=O)/C=C/S(=O)(=O)c1ccc(NC(C)=O)cc1	76	14*	81	-0.2*	68
